Results from the M2OR odorant receptor database.

Biological target: T1, OR2M3 (Homo sapiens) (UniProt Q8NG83)
T1 sequence (whole entry): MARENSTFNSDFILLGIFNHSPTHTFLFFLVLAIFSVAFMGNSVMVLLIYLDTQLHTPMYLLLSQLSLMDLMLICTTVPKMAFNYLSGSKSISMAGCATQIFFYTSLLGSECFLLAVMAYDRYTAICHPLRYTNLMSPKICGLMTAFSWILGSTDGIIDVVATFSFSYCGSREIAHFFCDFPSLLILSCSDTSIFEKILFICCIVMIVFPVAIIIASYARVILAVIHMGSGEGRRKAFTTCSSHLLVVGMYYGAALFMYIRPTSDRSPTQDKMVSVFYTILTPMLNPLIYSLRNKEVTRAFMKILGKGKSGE
Settings: stereoisomer not certain
Summary of the method: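 Each receptor–molecule pair is labelled responsive or non-responsive (inactive) according to whether the original authors judged the measured signal statistically different from baseline. The data were taken from the main text and supplementary material of published papers and checked for typos and inconsistencies. Assay methods differed by source, with transient luciferase assays in mammalian cell lines being common.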
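Also: active if original authors judged signal statistically different from baseline.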

Odorant receptor agonist call, inactive:
CC(=O)C(C)O (stereo not drawn)
CCC=CCCC=CCO
CCc1cccc(O)c1
CCC(C)C(=O)OC (stereo not drawn)
C=CC(O)CCCCC (stereo not drawn)
CCc1ccc(O)c(OC)c1
CCCC(=O)OCC
CCCCCC1CCC(=O)O1 (stereo not drawn)
CCCCCCCC(=O)[O-].[H+]
CC1=CCC(C(C)C)C=C1 (stereo not drawn)
C=C1CCC2(C(C)C)CC12 (stereo not drawn)
COCCC(C)(C)S
COC(=O)C=Cc1ccccc1
CCCSSSCCC
CCCCCCCCC1CCC(=O)O1 (stereo not drawn)
CCOC(=O)C(C)CC (stereo not drawn)
CCCCCCC1CCC(=O)O1 (stereo not drawn)
CC=O
CCCC1CCCC(=O)O1 (stereo not drawn)
CCC(=O)C1=NCCC1
CCOC(=O)C(C)C
CCc1ncc(C)nc1CC
CCCCCCCCC=CC=O
CC(=O)c1ccc(C)cc1
CCCCC1OC(=O)CC1C (stereo not drawn)
CCOC(=O)CCC(C)C
CCOC(C)OCC
CSCCC=O
CC=Cc1ccc(OC)cc1
CC(C)CCCCCCCCCCC=O
CCC=O
CCC(=O)C(C)S (stereo not drawn)
CCOC(C)=O
CSCSC
CSSSC
CCOC(=O)C=Cc1ccccc1
C=CC(=O)CC
CCC=CCCC=CC=O
